# High-throughput results from PubChem.
# TNAP inh hi DEA: human TNAP enzyme inhibitors, primary screen, biochemical, luminescent, high phosphate acceptor level, uHTS; purified TNAP, CDP-star luminescence, 1 M DEA; 200,000 tested, 0.03% active; Alkaline phosphatase, tissue-nonspecific isozyme (Homo sapiens), P05186; inhibition, % at 20 µM;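 active = over 50% inhibition of tissue-nonspecific alkaline phosphatase at 20 µM in the single-dose screen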;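 note: plate controls were DMSO wells for no effect and EDTA-quenched wells as full inhibition for full effect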
# Target sequence (P05186 whole entry, looked up): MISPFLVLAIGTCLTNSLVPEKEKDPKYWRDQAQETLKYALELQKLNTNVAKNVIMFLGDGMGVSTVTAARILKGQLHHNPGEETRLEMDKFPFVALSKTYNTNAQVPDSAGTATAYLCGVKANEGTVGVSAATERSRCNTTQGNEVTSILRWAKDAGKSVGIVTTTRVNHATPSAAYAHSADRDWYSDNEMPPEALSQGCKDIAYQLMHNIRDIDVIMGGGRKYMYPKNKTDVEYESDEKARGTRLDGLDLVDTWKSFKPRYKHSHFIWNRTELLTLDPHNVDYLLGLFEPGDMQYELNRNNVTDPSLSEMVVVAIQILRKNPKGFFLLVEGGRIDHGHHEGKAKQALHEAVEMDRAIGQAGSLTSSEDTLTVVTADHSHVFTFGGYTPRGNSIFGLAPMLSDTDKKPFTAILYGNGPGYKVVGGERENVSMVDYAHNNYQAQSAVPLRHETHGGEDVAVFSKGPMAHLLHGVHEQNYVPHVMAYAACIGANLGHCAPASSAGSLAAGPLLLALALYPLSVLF
# bCat KO growth: primary screen for growth suppressors in beta-catenin knockout HCT116 cells (colon tumor, human). HCT116 beta-catenin knockout viability, CellTiter-Glo, 60 h; hits give low values. 140,000 tested, 1.5% active. viability, % at 10 µM;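 active = viability at or under a set limit, the compound median less 4 SD, cut at about 6% in these data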;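 note: 0% = Hyamine 1622 control at 20 µM and 100% = untreated cell control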
# HCT116 PTEN-null: growth suppression of PTEN-null HCT116, primary screen, cell-based, CellTiter-Glo | HCT116 PTEN-null viability, 60 h; hits give low values | viability, % at 10 µM | 140,000 tested, 1.2% active | AID 827, 2007;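 active = viability at or below a set limit, 4 SD under the median of all tested compounds, cut at about 3.7% in these data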;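 note: PTEN knockout HCT116 line with beta catenin targeted HCT116 as companion control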
# TNAP inh no acc: human TNAP enzyme inhibitors, primary screen, biochemical, luminescent, no phosphate acceptor, uHTS. Alkaline phosphatase, tissue-nonspecific isozyme (Homo sapiens), P05186. purified TNAP, CDP-star luminescence, 30 min. inhibition, % at 20 µM. 200,000 tested, 0.26% active;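 active = tissue-nonspecific alkaline phosphatase inhibition above about 50% at 20 µM in the single-dose screen, limit read from the data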;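 note: 0% = DMSO negative control and 100% = EDTA positive control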
# TNAP act hiacc: TNAP activators at high phosphate acceptor level, primary screen, biochemical, luminescence, uHTS. Alkaline phosphatase, tissue-nonspecific isozyme (Homo sapiens), P05186. 200,000 tested, under 10 active. activation factor at 20 µM. purified TNAP, CDP-star luminescence, 1 M DEA, 30 min; hits give high values; 0 = EDTA background, 1 = DMSO-only activity;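 active = activation factor at least 2 at 20 µM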
#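 Test system – human TNAP · Doses – 20 µM single point · Incubation – 30 min, room temperature · Signal – luminescent substrate turnover signal · Read-out basis – activation factor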
# Lmaj promast: Leishmania major promastigote growth inhibition, primary screen. inhibition, % at 10 µM. Leishmania major promastigotes, resazurin fluorescence viability. 200,000 tested, 9% active. AID 1063, 2008; in the data active = inhibition above about 50%;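 note: promastigotes grown with compound for 44 hours at 28 °C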
# * marks the source's active call; other numbers are inactive results; nt = no result shown. An excerpt weighted towards active compounds, which were near 9.6% of everything screened.
SMILES,TNAP inh hi DEA,bCat KO growth,HCT116 PTEN-null,TNAP inh no acc,TNAP act hiacc,Lmaj promast
Cc1ccc2cc(CN(Cc3ccc4c(c3)OCO4)Cc3nnnn3Cc3ccco3)c(=O)[nH]c2c1,1.4,92.5,76.5,1.2,1,76.7*
S=C(Nc1ccccc1)N1CCn2cccc2C1c1cccnc1 (stereo unspecified),-1.2,105.0,94.0,-10.4,1,86.2*
Cc1cccc(NC(=S)NC2CC3CCCC(C2)N3CC(C)C)c1C (stereo unspecified),-1.7,64.2,70.2,-9.4,1,88.8*
CCOC(=O)N1CCc2c(sc(NC(C)=O)c2C(N)=O)C1,nt,nt,nt,nt,nt,-2.0
Cc1ccccc1NC(=O)/C(=C/c1ccccc1)c1ccccc1,0.7,45.5,51.9,-4.3,1,44.5
CCN(CC)c1ccc(/C=C(/C#N)c2nc3ccc(C)cc3[nH]2)c(OC(C)C)c1,25.1,83.9,69.2,27.3,0.7,99.6*
Cc1ccc(Cn2ccc(NC(=O)c3nn(C)cc3Cl)n2)cc1,1.1,106.1,103.8,-3.5,1,6.0
O=c1[nH]c(CN2CCN(Cc3ccc4c(c3)OCO4)CC2)nc2ccccc12,-3.1,98.4,82.3,2.8,1,91.1*
Cc1cc(-c2nnc(CCC(=O)N3CCN(Cc4cccc(F)c4)CC3)o2)c(C)o1,-1.2,nt,nt,-3.3,1,-3.7
Cc1cc(Cl)ccc1OC(C)C(=O)N1CCCN(C(=O)C(C)Oc2ccc(Cl)cc2C)CC1 (stereo unspecified),-0.5,14.9,28.1,-5.8,1,99.5*
COc1ccc(C(=O)Cn2c(C(=O)/C=C/c3ccccc3)nc3ccccc32)cc1,-2.4,2.4*,3.7*,-6.4,1,88.7*
COc1ccc2[nH]c(C)c(CCNC(=S)Nc3ccc(C)cc3)c2c1,-2.7,nt,nt,-2.4,1,91.7*
CCSC1=N/C(=C\c2ccc3c(c2)OCO3)C(=O)S1,-0.6,79.0,94.6,1.6,1,-1.5
COc1cc(/C=C/C(=O)OCC(=O)NC(=O)NC23CC4CC(CC(C4)C2)C3)ccc1OCC#N,-5.9,82.7,63.6,-3.6,1.1,93.2*
C(=C\c1nc(N2CCCCCC2)c2ccccc2n1)/c1ccccc1,3.2,3.3*,8.2,-7.9,1,85.7*
COc1ccccc1/C=N/NC(=O)CN(C1=NS(=O)(=O)c2ccccc21)c1ccccc1,-4.2,109.1,101.9,5.6,1,45.4
c1ccc(Oc2cccc(CN3CCOCC3)c2)cc1,-3.4,87.1,95.1,-5.3,1,99.7*
c1ccc(Cn2cc(CN3CCCO3)c(-c3ccc4c(c3)OCO4)n2)cc1,-4.4,nt,nt,-6.2,1,-0.4
COc1ccc(CNCC(=O)Nc2ccccc2-n2cccc2)cc1,-1.0,nt,nt,1.9,1,-5.1
S=C(Nc1ccc(Cl)c(Cl)c1)NC1CCCCC1,-4.1,7.9,4.8,-8.5,1,18.0
NNc1nc2c(F)cc(F)cc2s1,3.3,88.0,87.2,8.6,1,95.2*
Cc1nc(C(=O)N2CCc3c([nH]c4ccccc34)C2c2cc(F)ccc2F)cs1 (stereo unspecified),-9.6,nt,nt,-6.1,1.1,54.1*
COc1ccc(Cn2c(N)c(C#N)c3nc4ccccc4nc32)cc1OC,-3.9,89.3,75.9,-25.8,1,18.0
O=C(N/N=C/c1cccs1)c1cc(-c2ccc3ccccc3c2)n[nH]1,3.2,66.8,60.4,34.8,1,-0.3
Cc1ccc(S(=O)(=O)c2cc3c(=O)n4cccc(C)c4nc3n(Cc3ccco3)c2=N)cc1C,-4.7,nt,nt,-4.4,1,nt
SMILES,TNAP inh hi DEA,bCat KO growth,HCT116 PTEN-null,TNAP inh no acc,TNAP act hiacc,Lmaj promast
C=CCSc1n[nH]c(-c2ccccc2)n1,-1.7,94.6,98.7,76.3*,1,4.0
CS(=O)(=O)N(CC(=O)Nc1ccc2c(c1)OCO2)Cc1ccc(Cl)cc1,-2.8,89.6,89.2,-18.4,1,21.2
O=C(Nc1cccc([N+](=O)[O-])c1)C12CC3CC(C1)CC(n1cnc([N+](=O)[O-])n1)(C3)C2,-4.4,94.1,81.0,-6.9,1,75.8*
CC1(c2ccccc2)CC(C)(C)N(C(=O)CSc2nnc(N)s2)c2ccccc21 (stereo unspecified),-4.6,61.2,54.6,-15.6,1,14.7
O=C(NCCCOc1cccc(CN2CCCCC2)c1)c1ccc(Cl)c(Cl)c1,-4.9,34.6,37.3,-11.8,1,66.3*
COc1ccccc1NC(=O)CN1CCN(CC(=O)Nc2ccc3c(c2)OCCO3)CC1,-2.4,87.3,85.1,-10.2,1,55.4*
